Measurements as given in ChEMBL document CHEMBL3580644, “Synthesis of piperlongumine analogues and discovery of nuclear factor erythroid 2-related factor 2 (Nrf2) activators as potential neuroprotective agents” (J Med Chem, 2015).
The source made the active and inactive calls. The rule behind the calls is not given here.

Key:
[1] = Cytotoxicity against rat PC12 cells assessed as reduction in cell viability at 20 uM to 100 uM incubated for 24 hrs by MTT assay; assay type: cell-based; conditions: pc-12, 24 h
[2] = Cytotoxicity against human L02 cells assessed as reduction in cell viability at 20 uM to 100 uM incubated for 24 hrs by MTT assay; assay type: cell-based; conditions: l02, 24 h
[3] = system: PC-12; assay: Cytoprotection activity against 6-OHDA-induced cytotoxicity in rat PC12 cells assessed as cell viability at 20 uM pre-incubated for 24 hrs before 6-OHDA exposure for 12 hrs by MTT assay; assay type: functional, cell-based
[4] = system: PC-12; assay: Cytoprotection activity against H2O2-induced cytotoxicity in rat PC12 cells assessed as increase in cell viability pre-incubated for 24 hrs before H2O2 exposure for 12 hrs by MTT assay; assay type: functional, cell-based
[5] = system: PC-12; assay: Cytoprotection activity against H2O2-induced oxidative stress in rat PC12 cells assessed as reduction in ROS generation at 10 and 20 uM pre-incubated for 24 hrs before H2O2 exposure for 5 hrs by DCFH-DA dye based fluorescent microscopy; assay type: functional, cell-based
[6] = Antioxidant activity assessed as DPPH radical scavenging activity at 20 uM incubated for 30 mins by spectrophotometry; assay type: physicochemical; conditions: 0.5 h
[7] = system: PC-12; assay: Induction of antioxidant genes expression in rat PC12 cells assessed as increase in GCLM mRNA level at 20 uM incubated for 6 hrs by qRT-PCR method; assay type: functional, cell-based
How it was run: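 PC12 cells, 1×10^6 per 60-mm dish, 1 day, then 20 μM compound for 0, 3, 6 and 12 h; total RNA isolated, quantified by 260/280 absorbance; mRNA by real-time RT-PCR normalized to GAPDH; mean ± SD of three independent experiments versus 0 h.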

[8] = system: PC-12; assay: Induction of antioxidant genes expression in rat PC12 cells assessed as increase in TrxR1 mRNA level at 20 uM incubated for 6 hrs by qRT-PCR method; assay type: functional, cell-based
How it was run: (§1)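 PC12 cells (1×10^6 per 60-mm dish) seeded 1 day, then exposed to 20 μM compound for 0, 3, 6 and 12 h. Total RNA isolated and quantified by 260/280 absorbance. Transcripts measured by qRT-PCR, normalized to GAPDH internal control, compared against 0 h control. Means ± SD of three independent experiments.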

[9] = system: PC-12; assay: Induction of antioxidant genes expression in rat PC12 cells assessed as increase in TrxR1 mRNA level at 20 uM incubated for 3 hrs by qRT-PCR method; assay type: functional, cell-based; how it was run: as §1
[10] = system: PC-12; assay: Induction of antioxidant defense system in rat PC12 cells assessed as increase in Trx activity level incubated for 24 hrs by recombinant rat TrxR1 based assay; assay type: functional, cell-based
How it was run: (§2)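 Cellular Trx activity: extract with 20 μg protein incubated 30 min at 37 °C in 100 mM Tris-HCl pH 7.4 with 0.3 mM insulin, 660 μM NADPH, 3 mM EDTA, 60 nM recombinant rat TrxR1; stopped with 1 mM DTNB in 6 M guanidine-HCl pH 8.0; A412 minus TrxR-free blank; % of DMSO control.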

[11] = system: PC-12; assay: Cytoprotection activity against H2O2-induced oxidative stress in rat PC12 cells assessed as Trx activity at pre-incubated for 24 hrs before H2O2 exposure for 12 hrs by recombinant rat TrxR1 based assay; assay type: functional, cell-based; how it was run: as §2
[12] = system: PC-12; assay: Cytoprotection activity against 6-OHDA-induced oxidative stress in rat PC12 cells assessed as GSH level at pre-incubated for 24 hrs before 6-OHDA exposure for 12 hrs; assay type: functional, cell-based
How it was run: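 Total glutathione: cells extracted in KPE buffer (0.1% Triton X-100, 0.6% sulfosalicylic acid, 5 mM EDTA, 0.1 M PBS pH 7.5), sonicated on ice, centrifuged 3000 g 4 min at 4 °C; supernatant assayed enzymatically. PC12 cells 1×10^6 in 60-mm dishes, compound 24 h; stress lines add 500 μM H2O2 or 200 μM 6-OHDA 12 h.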

[13] = system: PC-12; assay: Cytoprotection activity against 6-OHDA-induced oxidative stress in rat PC12 cells assessed as Trx activity at pre-incubated for 24 hrs before 6-OHDA exposure for 12 hrs by recombinant rat TrxR1 based assay; assay type: functional, cell-based; how it was run: as §2
[14] = system: PC-12; assay: Cytoprotection activity against 6-OHDA-induced oxidative stress in rat PC12 cells assessed as TrxR1 activity at pre-incubated for 24 hrs before 6-OHDA exposure for 12 hrs by Escherichia coli Trx based assay; assay type: functional, cell-based
How it was run: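 Cellular TrxR activity: extract with 20 μg protein incubated 30 min at 37 °C in 100 mM Tris-HCl pH 7.4 containing 0.3 mM insulin, 660 μM NADPH, 3 mM EDTA, 4 μM E. coli Trx; stopped with 1 mM DTNB in 6 M guanidine-HCl pH 8.0; A412 minus Trx-free blank; % of DMSO control.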

[15] = system: PC-12; assay: Induction of total Nrf2 protein expression in rat PC12 cells at 20 uM incubated for 2 to 8 hrs by Western blotting method; assay type: functional, cell-based
How it was run: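 Seeded at 1×10^6 cells per 60-mm dish for 24 h, PC12 cells were treated with 20 μM compound for 0, 2, 4 and 8 h. Whole-cell, cytosolic and nuclear protein extracts were then prepared and Nrf2 probed by Western blot.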

[16] = molecular target: T1, Nuclear factor erythroid 2-related factor 2 (Rattus norvegicus) (UniProt O54968); assay: Induction of Nrf2 nuclear translocation in rat PC12 cells at 20 uM incubated for 2 to 8 hrs by Western blotting method; assay type: cell-based; conditions: PC-12
T1 sequence (whole entry): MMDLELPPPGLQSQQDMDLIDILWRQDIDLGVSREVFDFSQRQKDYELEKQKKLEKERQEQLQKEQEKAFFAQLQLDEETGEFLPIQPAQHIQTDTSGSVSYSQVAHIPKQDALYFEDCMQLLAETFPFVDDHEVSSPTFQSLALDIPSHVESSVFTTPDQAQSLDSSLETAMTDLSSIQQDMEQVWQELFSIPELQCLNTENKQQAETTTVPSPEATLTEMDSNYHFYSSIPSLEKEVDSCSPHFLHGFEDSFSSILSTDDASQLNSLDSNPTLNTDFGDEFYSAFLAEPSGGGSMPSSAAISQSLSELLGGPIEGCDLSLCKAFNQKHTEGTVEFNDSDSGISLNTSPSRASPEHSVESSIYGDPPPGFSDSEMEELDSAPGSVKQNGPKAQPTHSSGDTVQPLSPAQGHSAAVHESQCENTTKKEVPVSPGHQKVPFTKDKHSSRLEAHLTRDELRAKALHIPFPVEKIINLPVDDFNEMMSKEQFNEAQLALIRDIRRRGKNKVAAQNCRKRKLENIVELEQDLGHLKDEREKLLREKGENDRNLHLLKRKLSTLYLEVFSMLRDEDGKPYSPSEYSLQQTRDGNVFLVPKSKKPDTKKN
How it was run: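 PC12 cells (1×10^6) in 60-mm dishes, 24 h, then 20 μM compound for 0, 2, 4 and 8 h; nuclear, cytosolic and whole-cell extracts prepared; Nrf2 detected by Western blot.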

[17] = system: PC-12; assay: Cytoprotection activity against H2O2-induced cytotoxicity in rat PC12 cells assessed as cell viability at 10 and 20 uM pre-incubated for 24 hrs before H2O2 exposure for 12 hrs in presence of shNrf2 by MTT assay; assay type: functional, cell-based

## COc1ccc(/C=C/C(=O)N2CCCC2=O)cc1
[1]
  Activity: Non-toxic
[2]
  Activity: Non-toxic
[3]
  Activity: Active
[4]
  Activity: Dose-dependent effect
[5]
  Activity: Dose-dependent effect
[6]
  Activity: Not Active
[7]
  Activity: Active
[8]
  Activity: Active
[9]
  Activity: Active
[10]
  Activity: Active
[11]
  Activity: Active
[12]
  Activity: Active
[13]
  Activity: Active
[14]
  Activity: Active
[15]
  Activity: Active
[16]
  Activity: Active
[17]
  Activity: inactive

## COc1cc(/C=C/C(=O)N2CCCCC2=O)cc(OC)c1OC
[1]
  Activity: Non-toxic
[2]
  Activity: Non-toxic
[3]
  Activity: Active
[4]
  Activity: Dose-dependent effect
[5]
  Activity: Dose-dependent effect
[6]
  Activity: Not Active
[7]
  Activity: Active
[8]
  Activity: Active
[9]
  Activity: Active
[10]
  Activity: Active
[11]
  Activity: Active
[12]
  Activity: Active
[13]
  Activity: Active
[14]
  Activity: Active
[15]
  Activity: Active
[16]
  Activity: Active
[17]
  Activity: inactive
